From ChEMBL document CHEMBL3232819, “Synthesis and biological evaluation of new pyrazolone-pyridazine conjugates as anti-inflammatory and analgesic agents” (Bioorg Med Chem, 2014) come the findings set out here.

Assay [1] deals with Mus musculus. The assay can be described thus: Analgesic activity in Swiss Albino mouse assessed as inhibition of acetic acid-induced writhing at 25 mg/kg, po administered 30 mins before to acetic acid challenge measured for 15 mins relative to vehicle-treated control. Type of assay: functional. More on the design: scale not given: the % may be the effect or the level left. In a few lines:
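Male Swiss albino mice, 25–32 g, n=6/group, dosed by oral gavage (5 mL/kg) in 1% CMC; vehicle controls. Mice habituated 30 min in test cage. Writhing induced by 0.1 mL 1% acetic acid ip at 30 min post-dose. Abdominal contractions counted for 15 min from the 5th min after injection. % protection = (n−n0)/n × 100 using group mean writhes. Mean ± SEM, one-way ANOVA/Bonferroni.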

Assay [2] has as its system Mus musculus. The assay can be described thus: Antiinflammatory activity in Swiss Albino mouse assessed as inhibition of carrageenan-induced paw edema at 25 mg/kg, po administered 30 mins before carrageenan challenge relative to vehicle-treated control. Type of assay: functional. Also on record: scale not given: the % may be the effect or the level left. Put shortly:
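Male Swiss albino mice, 25–32 g, six per group, given drug in 1% CMC orally 30 min before subplantar right hind paw injection of carrageenan (1% w/v in 0.9% saline, 0.05 mL/mouse). […] Mean ± SEM, one-way ANOVA/Bonferroni.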
(In general: In the carrageenan paw model, swelling and tenderness develop within hours.)

Assay [3] has as its system Mus musculus. The assay can be described thus: Antiinflammatory activity in Swiss Albino mouse assessed as inhibition of carrageenan-induced TNFalpha production in serum at 25 mg/kg, po administered 30 mins before carrageenan challenge after 30 mins by ELISA (reference value: 15.48 +/- 0.31 ng/ml). Type of assay: functional.
Assay [4] concerns Mus musculus. The assay can be described thus: Antiinflammatory activity in Swiss Albino mouse assessed as inhibition of carrageenan-induced IL-6 production in serum at 25 mg/kg, po administered 30 mins before carrageenan challenge after 30 mins by ELISA (reference value: 23.8 +/- 2.5 ng/ml). Type of assay: functional. In general terms: An ELISA detects its analyte on a solid surface through an enzyme-linked reagent.

Assay [5] addresses T1, Prostaglandin G/H synthase 1 (Ovis aries, UniProt P05979).
T1 sequence (P05979 whole entry): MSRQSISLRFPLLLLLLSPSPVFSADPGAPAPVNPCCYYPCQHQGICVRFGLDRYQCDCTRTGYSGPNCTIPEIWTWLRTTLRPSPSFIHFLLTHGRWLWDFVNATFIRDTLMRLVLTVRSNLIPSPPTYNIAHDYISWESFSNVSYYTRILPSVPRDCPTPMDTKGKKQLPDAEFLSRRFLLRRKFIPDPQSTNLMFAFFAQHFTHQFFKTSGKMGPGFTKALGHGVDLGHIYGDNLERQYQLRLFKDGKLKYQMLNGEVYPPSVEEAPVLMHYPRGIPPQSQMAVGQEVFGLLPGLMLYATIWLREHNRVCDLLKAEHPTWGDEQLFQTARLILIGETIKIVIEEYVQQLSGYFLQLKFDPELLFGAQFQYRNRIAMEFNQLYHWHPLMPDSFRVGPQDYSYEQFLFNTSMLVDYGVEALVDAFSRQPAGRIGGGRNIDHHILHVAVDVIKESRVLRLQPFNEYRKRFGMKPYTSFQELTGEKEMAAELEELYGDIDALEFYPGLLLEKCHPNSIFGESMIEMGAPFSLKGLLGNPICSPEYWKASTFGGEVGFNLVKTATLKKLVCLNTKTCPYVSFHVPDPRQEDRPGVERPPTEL
The assay can be described thus: Inhibition of ovine COX1 using arachidonic acid as substrate assessed as conversion of PGH2 to PGF2alpha after 10 mins by EIA. In a few lines: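 Ovine COX-1 EIA kit: enzyme with heme and DMSO-dissolved sample in 0.1 M Tris-HCl pH 8, 5 mM EDTA, 2 mM phenol, preincubated 10 min at 37 °C; arachidonic acid added (final 100 µM), stopped after 2 min with HCl, SnCl2 reduction 5 min RT; PGF2α by EIA (18 h RT, Ellman's, 410 nm). IC50 versus untreated control incubations.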

`O=C1CC(Nc2ccccc2Nc2ccc(Cl)nn2)=NN1`: the Activity in assay [1] came out at 33.4%; in assay [2], 11.2%; in assay [3], 13.2 ng/mL; in assay [4] it was 21.4 ng/mL.

Consider `CCOc1ccc(Nc2ccccc2NC2=NNC(=O)C2)nn1`, for which the Activity in assay [1] was 18.2%; in assay [2], 10.2%; in assay [3] it was 12.4 ng/mL; in assay [4], 22.4 ng/mL.

With `CN1CCN(c2ccc(Nc3ccccc3NC3=NNC(=O)C3)nn2)CC1`, the Activity stood at 41.2% in assay [1], 35.3% in assay [2], 9.34 ng/mL in assay [3] and 19.5 ng/mL in assay [4].

Turning to `O=C1CC(Nc2ccccc2Nc2ccc(N3CCCCC3)nn2)=NN1`, the Activity was 55.6% in assay [1], 59.4% in assay [2], 7.5 ng/mL in assay [3] and 16.5 ng/mL in assay [4]. In addition, in assay [5], the IC50 was determined as 3.15 µM.

For the molecule `O=C1CC(Nc2ccccc2Nc2ccc(N3CCOCC3)nn2)=NN1`, the Activity in assay [1] was 63.7%; in assay [2], 62.3%; in assay [3], 7.2 ng/mL; in assay [4], 11.8 ng/mL. Also, the IC50 in assay [5] turned out to be 2.86 µM.

For `O=C1CC(Nc2ccccc2Nc2ccc(Nc3ccccc3Cl)nn2)=NN1`, the Activity amounted to 57.2% in assay [1], 54.3% in assay [2], 6.4 ng/mL in assay [3] and 10.65 ng/mL in assay [4]. Further, the half-inhibitory concentration (IC50) in assay [5] came to 4.02 µM.

As for `O=C1CC(Nc2ccccc2Nc2ccc(Nc3ccc(Cl)cc3)nn2)=NN1`, the Activity in assay [1] was determined as 68.3%; in assay [2], 35.4%; in assay [3], 7.12 ng/mL; in assay [4], 9.76 ng/mL. For the same molecule, in assay [5], the IC50 was 4.46 µM.

Take `O=C1CC(Nc2ccccc2Nc2ccc(Nc3ccccc3F)nn2)=NN1`: the Activity in assay [1] turned out to be 36.1%; in assay [2], 11.2%; in assay [3], 11.2 ng/mL; in assay [4], 17.3 ng/mL.

With `O=C1CC(Nc2ccccc2Nc2ccc(Nc3cccc([N+](=O)[O-])c3)nn2)=NN1`, the Activity in assay [1] was found to be 13.2%; in assay [2], 5.4%; in assay [3], 13.5 ng/mL; in assay [4] it was 18.3 ng/mL.

As for `NS(=O)(=O)c1ccc(Nc2ccc(Nc3ccccc3NC3=NNC(=O)C3)nn2)cc1`, the Activity was 11.3% in assay [1], 15.4% in assay [2], 16.7 ng/mL in assay [3] and 21.43 ng/mL in assay [4].

As to `NC(=O)c1ccccc1Nc1ccc(Nc2ccccc2NC2=NNC(=O)C2)nn1`, the Activity in assay [1] worked out at 13.2%; in assay [2] it was 18.2%; in assay [3], 12.5 ng/mL; in assay [4] it was 22.3 ng/mL.

On to `NC(=O)c1ccccc1Oc1ccc(Nc2ccccc2NC2=NNC(=O)C2)nn1`, for which the Activity in assay [1] was found to be 14.2%; in assay [2], 9.3%; in assay [3], 11.98 ng/mL; in assay [4], 22.6 ng/mL.

As to `O=C([O-])Cc1ccccc1Nc1c(Cl)cccc1Cl.[Na+]` [DICLOFENAC SODIUM], the Activity came to 83.3% in assay [1], 61.5% in assay [2], 5.01 ng/mL in assay [3] and 7.6 ng/mL in assay [4].

In general, IC50 refers to the concentration that gives 50% inhibition.
